Data on 38 sequences can be found in the array DNA melting data of Ke et al. (doi:10.1101/2024.01.08.574731).

Series [1] can be described thus: folding enthalpy; higher = less favourable; fluorescence melt of hairpins on a sequencing array, two-state fit. As to conditions: sodium 0.088 M. Put shortly:
(§1)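 On a sequenced MiSeq flow cell, library hairpins with annealed Cy3 and quencher oligos were imaged for Cy3 fluorescence in 2.5 °C steps up to 60 °C, in 50 mM Na-HEPES pH 8.0, 25 mM NaCl. Normalisation used pre-quench Cy3 and control constructs. Bootstrapped two-state fits gave melting temperature and folding enthalpy, combined by inverse variance across four replicates and with fitted temperatures raised by 9.35 °C to match UV melts.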

Series [2] in a line: melting temperature; fluorescence melt of hairpins on a sequencing array, two-state fit, raised by 9.35 °C to match UV melts. The settings on record: sodium 0.088 M. Summed up: as §1

With GATCTTAGATAAGATC ((((((....)))))), the folding enthalpy in series [1] was -42.7 kcal/mol. Moreover, the Tm in series [2] was found to be 41.8 °C.

Regarding GATCTTAGCCAAGATC ((((((....)))))), the folding enthalpy in series [1] was -32.2 kcal/mol. In addition, in series [2], the Tm was determined as 43.1 °C.

For the sequence GATCTTAGGTAAGATC ((((((....)))))), the folding enthalpy in series [1] is -30.1 kcal/mol. The Tm in series [2] worked out at 42.6 °C.

Regarding GATCTTAGTGAAGATC ((((((....)))))), the folding enthalpy in series [1] was -27.1 kcal/mol. Further, the Tm in series [2] was 43.1 °C.

With GATCTTATGCAAGATC ((((((....)))))), the folding enthalpy in series [1] is -36.5 kcal/mol. For the same sequence, the Tm in series [2] turned out to be 43 °C.

For GATCTTATGGAAGATC ((((((....)))))), the folding enthalpy in series [1] is -29.2 kcal/mol. Further, in series [2], the Tm was found to be 40.5 °C.

On to GATCTTATTTAAGATC ((((((....)))))), for which the folding enthalpy in series [1] was -38.8 kcal/mol. Moreover, the Tm in series [2] turned out to be 46.4 °C.

On to GATCTTCAACAAGATC ((((((....)))))), for which, in series [1], the folding enthalpy was -25.1 kcal/mol. In addition, the Tm in series [2] turned out to be 38.3 °C.

For GATCTTCACAAAGATC ((((((....)))))), the folding enthalpy in series [1] was -28.9 kcal/mol. In series [2], the Tm stood at 44.9 °C.

Turning to GATCTTCAGGAAGATC ((((((....)))))), the folding enthalpy in series [1] was -29 kcal/mol. In series [2], the Tm was determined as 46.8 °C.

Consider GATCTTCCAAAGATC ((((((...)))))), for which the folding enthalpy in series [1] was -27.4 kcal/mol. Besides, in series [2], the Tm is 43.2 °C.

As to GATCTTCCCAAAGATC ((((((....)))))), the folding enthalpy in series [1] was -32.6 kcal/mol. In addition, the Tm in series [2] was 45.5 °C.

Take GATCTTCCCAAGATC ((((((...)))))): the folding enthalpy in series [1] was -37.6 kcal/mol. The Tm in series [2] was found to be 45.8 °C.

GATCTTCCCCAAGATC ((((((....)))))): the folding enthalpy in series [1] is -35.2 kcal/mol. Also, the Tm in series [2] was 41.6 °C.

On to GATCTTCCGAAGATC ((((((...)))))), for which, in series [1], the folding enthalpy was -31.9 kcal/mol. The Tm in series [2] was found to be 43 °C.

As to GATCTTCCTAAGATC ((((((...)))))), the folding enthalpy in series [1] is -31.6 kcal/mol. Further, the Tm in series [2] worked out at 45.7 °C.

Take GATCTTCGCTAAGATC ((((((....)))))): the folding enthalpy in series [1] was -34.2 kcal/mol. In addition, the Tm in series [2] was found to be 43 °C.

As to GATCTTCTAAAAGATC ((((((....)))))), the folding enthalpy in series [1] is -30.2 kcal/mol. Moreover, the Tm in series [2] is 42 °C.

With GATCTTCTGGAAGATC ((((((....)))))), the folding enthalpy in series [1] was -46.2 kcal/mol. Besides, the Tm in series [2] came out at 49.7 °C.

On to GATCTTCTTAAGATC ((((((...)))))), for which the folding enthalpy in series [1] was -30.1 kcal/mol. The Tm in series [2] was 44.3 °C.

Regarding GATCTTGACGAAGATC ((((((....)))))), in series [1], the folding enthalpy is -26.5 kcal/mol. The Tm in series [2] is 46.1 °C.

Take GATCTTGAGAAGATC ((((((...)))))): the folding enthalpy in series [1] is -19.9 kcal/mol. For the same sequence, the Tm in series [2] was determined as 39.6 °C.

Take GATCTTGATAAAGATC ((((((....)))))): in series [1], the folding enthalpy was -40.9 kcal/mol. Also, in series [2], the Tm was 52.1 °C.

For the sequence GATCTTGCGAAAGATC ((((((....)))))), the folding enthalpy in series [1] is -46.2 kcal/mol. Also, in series [2], the Tm was found to be 50.6 °C.

Consider GATCTTGCTCAAGATC ((((((....)))))), for which, in series [1], the folding enthalpy is -39.4 kcal/mol. In addition, in series [2], the Tm was 48.3 °C.

Turning to GATCTTGCTGAAGATC ((((((....)))))), in series [1], the folding enthalpy was -31.4 kcal/mol. In addition, in series [2], the Tm is 43.2 °C.

Take GATCTTGGAAAAGATC ((((((....)))))): the folding enthalpy in series [1] was -33 kcal/mol. In addition, in series [2], the Tm is 49 °C.

For GATCTTGGAAACAGGATC ((((.((....)).)))), in series [1], the folding enthalpy was -28.6 kcal/mol. The Tm in series [2] stood at 39.1 °C.

For the sequence GATCTTGGCCAAGATC ((((((....)))))), the folding enthalpy in series [1] is -57.1 kcal/mol. Also, the Tm in series [2] was 54.8 °C.

As for GATCTTGGGAAAGATC ((((((....)))))), in series [1], the folding enthalpy was -33.3 kcal/mol. For the same sequence, in series [2], the Tm was found to be 49.1 °C.

On to GATCTTGGGGAAGATC ((((((....)))))), for which the folding enthalpy in series [1] was -29.1 kcal/mol. Moreover, the Tm in series [2] is 40.8 °C.

For the sequence GATCTTGGTAAGATC ((((((...)))))), the folding enthalpy in series [1] is -29 kcal/mol. The Tm in series [2] turned out to be 43.2 °C.

As to GATCTTGGTCAAGATC ((((((....)))))), the folding enthalpy in series [1] was -36.8 kcal/mol. Besides, the Tm in series [2] was 48.9 °C.

Turning to GATCTTGGTTAAGATC ((((((....)))))), in series [1], the folding enthalpy is -30.5 kcal/mol. For the same sequence, the Tm in series [2] was determined as 43.7 °C.

As to GATCTTGTACAAGATC ((((((....)))))), the folding enthalpy in series [1] was -43.2 kcal/mol. For the same sequence, the Tm in series [2] is 51.7 °C.

Regarding GATCTTGTATAAGATC ((((((....)))))), the folding enthalpy in series [1] is -37.7 kcal/mol. The Tm in series [2] was determined as 50.5 °C.

On to GATCTTGTGAAGATC ((((((...)))))), for which the folding enthalpy in series [1] is -28.9 kcal/mol. In addition, in series [2], the Tm came to 42.4 °C.

Regarding GATCTTGTTCAAGATC ((((((....)))))), the folding enthalpy in series [1] is -43.4 kcal/mol. Moreover, the Tm in series [2] turned out to be 49.1 °C.
